The text below walks through data of ChEMBL document CHEMBL2346640, “Bromo-deaza-SAH: a potent and selective DOT1L inhibitor” (Bioorg Med Chem, 2013).

Assay [1] deals with T1, Histone-lysine N-methyltransferase SETD7 (Homo sapiens) (UniProt Q8WTS6).
T1 sequence (whole entry): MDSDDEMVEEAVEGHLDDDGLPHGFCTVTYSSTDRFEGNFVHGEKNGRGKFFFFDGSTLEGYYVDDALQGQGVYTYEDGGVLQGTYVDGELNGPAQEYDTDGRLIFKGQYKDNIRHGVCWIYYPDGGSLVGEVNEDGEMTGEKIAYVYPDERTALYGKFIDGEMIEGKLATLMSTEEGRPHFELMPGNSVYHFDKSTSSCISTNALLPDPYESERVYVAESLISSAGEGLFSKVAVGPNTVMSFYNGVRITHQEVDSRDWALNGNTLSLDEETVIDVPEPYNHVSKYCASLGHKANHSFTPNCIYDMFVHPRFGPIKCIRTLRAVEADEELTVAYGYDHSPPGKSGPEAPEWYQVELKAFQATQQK
The assay is described as follows: Inhibition of SETD7 (unknown origin) using [3H]SAM assessed as inhibition of biotinylated-H3 (1 to 25 amino acid residues) methylation at 0.1 to 100 uM after 1 hr by scintillation proximity assay. In outline: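 Triplicates, 1 h at room temperature, compound at 100 nM–100 µM. Guanidine HCl stop, then Flashplate CPM normalised to controls. Ki = IC50/2.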

For assay [2], the target named is Protein arginine N-methyltransferase 3 (Homo sapiens, UniProt O60678). The assay is described as follows: Inhibition of PRMT3 (unknown origin) using [3H]SAM assessed as inhibition of biotinylated-H4 (1 to 24 amino acid residues) methylation after 1 hr by scintillation proximity assay.
Sequence of Protein arginine N-methyltransferase 3 (O60678 whole entry, the tested form may be a part): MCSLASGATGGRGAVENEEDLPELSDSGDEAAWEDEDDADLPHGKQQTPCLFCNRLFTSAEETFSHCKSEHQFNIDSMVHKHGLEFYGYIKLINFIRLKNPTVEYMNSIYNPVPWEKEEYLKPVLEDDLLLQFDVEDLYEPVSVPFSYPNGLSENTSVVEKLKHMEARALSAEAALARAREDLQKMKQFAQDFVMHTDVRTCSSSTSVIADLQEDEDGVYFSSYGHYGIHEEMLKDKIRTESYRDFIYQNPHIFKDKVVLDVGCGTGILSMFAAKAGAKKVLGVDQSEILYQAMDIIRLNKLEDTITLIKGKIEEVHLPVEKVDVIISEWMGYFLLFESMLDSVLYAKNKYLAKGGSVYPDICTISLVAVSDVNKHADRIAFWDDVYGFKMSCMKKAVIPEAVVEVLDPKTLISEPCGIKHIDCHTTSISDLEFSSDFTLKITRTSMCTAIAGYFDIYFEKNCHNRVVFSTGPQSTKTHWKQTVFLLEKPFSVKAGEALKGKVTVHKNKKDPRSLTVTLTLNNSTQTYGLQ
Assay [3] concerns the target T2, N-lysine methyltransferase KMT5A (Homo sapiens) (UniProt Q9NQR1).
T2 sequence (whole entry): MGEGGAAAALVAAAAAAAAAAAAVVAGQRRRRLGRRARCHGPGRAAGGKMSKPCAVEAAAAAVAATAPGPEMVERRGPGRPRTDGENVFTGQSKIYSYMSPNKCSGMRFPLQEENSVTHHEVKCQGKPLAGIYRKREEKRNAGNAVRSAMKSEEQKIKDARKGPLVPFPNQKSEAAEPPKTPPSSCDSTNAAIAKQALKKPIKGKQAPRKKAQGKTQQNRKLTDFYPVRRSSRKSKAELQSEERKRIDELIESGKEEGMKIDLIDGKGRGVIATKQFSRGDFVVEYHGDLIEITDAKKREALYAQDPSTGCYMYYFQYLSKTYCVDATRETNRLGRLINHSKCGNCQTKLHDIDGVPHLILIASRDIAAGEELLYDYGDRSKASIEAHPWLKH
The assay is described as follows: Inhibition of SETD8 (unknown origin) using [3H]SAM assessed as inhibition of biotinylated-H4 (1 to 24 amino acid residues) methylation at 0.1 to 100 uM after 1 hr by scintillation proximity assay.

In assay [4] the target is Protein arginine N-methyltransferase 5 (Homo sapiens, UniProt O14744). As to the kind of experiment: Inhibition of PRMT5 (unknown origin) using [3H]SAM after 1 hr by scintillation proximity assay. In outline: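 Triplicates, 1 h at room temperature, compound at 100 nM–100 µM. Guanidine quench, then Flashplate counting. Ki calculated as IC50/2.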
Sequence of Protein arginine N-methyltransferase 5 (O14744 whole entry): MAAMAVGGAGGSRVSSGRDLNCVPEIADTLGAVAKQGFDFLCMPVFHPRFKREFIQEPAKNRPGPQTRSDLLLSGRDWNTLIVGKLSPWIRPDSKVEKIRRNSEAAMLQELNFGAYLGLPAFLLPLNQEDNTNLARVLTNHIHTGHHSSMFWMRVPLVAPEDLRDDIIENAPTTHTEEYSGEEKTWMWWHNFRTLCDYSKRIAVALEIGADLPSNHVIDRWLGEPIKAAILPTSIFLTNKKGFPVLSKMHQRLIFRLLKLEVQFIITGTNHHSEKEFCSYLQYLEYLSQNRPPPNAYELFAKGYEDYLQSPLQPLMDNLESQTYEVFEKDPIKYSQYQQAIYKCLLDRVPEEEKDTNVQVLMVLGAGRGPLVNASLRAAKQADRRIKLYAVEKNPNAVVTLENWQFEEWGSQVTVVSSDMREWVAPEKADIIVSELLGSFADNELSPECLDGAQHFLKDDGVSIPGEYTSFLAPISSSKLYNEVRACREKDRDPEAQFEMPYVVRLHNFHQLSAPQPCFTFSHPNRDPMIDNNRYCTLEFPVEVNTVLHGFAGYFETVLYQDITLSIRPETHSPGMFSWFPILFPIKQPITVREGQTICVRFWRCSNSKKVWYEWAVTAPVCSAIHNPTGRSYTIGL
Assay [5] concerns the target T3, Histone-lysine N-methyltransferase EHMT2 (Homo sapiens) (UniProt Q96KQ7).
T3 sequence (whole entry): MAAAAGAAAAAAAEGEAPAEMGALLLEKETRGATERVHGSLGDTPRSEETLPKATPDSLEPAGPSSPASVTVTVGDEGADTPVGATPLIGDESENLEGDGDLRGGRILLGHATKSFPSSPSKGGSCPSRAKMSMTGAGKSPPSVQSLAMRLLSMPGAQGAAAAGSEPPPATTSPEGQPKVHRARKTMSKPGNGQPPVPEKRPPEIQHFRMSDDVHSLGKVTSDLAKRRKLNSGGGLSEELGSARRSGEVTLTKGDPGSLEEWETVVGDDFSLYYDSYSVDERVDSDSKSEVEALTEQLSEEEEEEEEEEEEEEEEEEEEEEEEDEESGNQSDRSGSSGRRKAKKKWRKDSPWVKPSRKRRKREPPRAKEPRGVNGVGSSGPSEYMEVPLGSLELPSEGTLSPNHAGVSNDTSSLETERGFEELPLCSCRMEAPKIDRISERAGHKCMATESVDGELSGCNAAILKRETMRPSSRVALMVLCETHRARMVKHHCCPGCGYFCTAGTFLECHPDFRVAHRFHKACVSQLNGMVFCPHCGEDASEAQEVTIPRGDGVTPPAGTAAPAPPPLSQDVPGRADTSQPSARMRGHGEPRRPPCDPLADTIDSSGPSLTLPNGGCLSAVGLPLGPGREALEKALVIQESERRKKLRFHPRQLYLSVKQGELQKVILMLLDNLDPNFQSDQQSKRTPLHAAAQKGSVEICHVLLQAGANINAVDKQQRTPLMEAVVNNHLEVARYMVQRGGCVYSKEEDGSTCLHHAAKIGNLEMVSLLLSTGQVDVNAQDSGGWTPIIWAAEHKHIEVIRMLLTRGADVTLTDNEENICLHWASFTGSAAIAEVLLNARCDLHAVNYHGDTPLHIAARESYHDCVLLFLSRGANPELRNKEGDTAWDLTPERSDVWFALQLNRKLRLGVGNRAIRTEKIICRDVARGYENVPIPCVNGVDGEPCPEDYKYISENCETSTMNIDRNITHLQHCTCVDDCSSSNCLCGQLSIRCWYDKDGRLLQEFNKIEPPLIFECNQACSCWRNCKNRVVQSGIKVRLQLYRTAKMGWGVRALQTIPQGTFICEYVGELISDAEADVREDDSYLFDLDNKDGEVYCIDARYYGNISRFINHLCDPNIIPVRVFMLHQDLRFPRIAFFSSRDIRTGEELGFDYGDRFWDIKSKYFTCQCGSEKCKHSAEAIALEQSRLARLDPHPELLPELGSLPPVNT
The assay is described as follows: Inhibition of G9a (unknown origin) using [3H]SAM assessed as inhibition of biotinylated-H3 (1 to 25 amino acid residues) methylation after 1 hr by scintillation proximity assay. In outline:
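Triplicates, 1 h at room temperature. Guanidine HCl stop, then Flashplate CPM. Compound at 100 nM–100 µM. Activity normalised to no-compound (100%) and no-enzyme (0%) controls. Ki = IC50/2.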

Assay [6] addresses T4, Nicotinamide N-methyltransferase (Homo sapiens, UniProt P40261).
T4 sequence (P40261 whole entry): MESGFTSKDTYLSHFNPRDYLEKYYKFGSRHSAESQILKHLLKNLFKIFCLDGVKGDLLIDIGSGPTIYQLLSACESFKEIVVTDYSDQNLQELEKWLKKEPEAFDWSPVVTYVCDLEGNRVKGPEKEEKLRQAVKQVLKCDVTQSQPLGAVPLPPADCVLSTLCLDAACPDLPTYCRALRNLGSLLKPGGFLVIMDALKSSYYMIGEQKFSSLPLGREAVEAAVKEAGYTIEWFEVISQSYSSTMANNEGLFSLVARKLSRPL
The assay is described as follows: Inhibition of recombinant full length human NNMT measured for 30 mins by SAHH-coupled fluorescence assay. In outline:
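Compound at 0.1–100 µM. Fluorescence (ex 360, em 528 nm) followed for 30 min; rates taken from initial linear slopes and expressed as % activity. IC50 from a four-parameter logistic fit; SD from three independent experiments.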

In assay [7] the target is T5, Histone-lysine N-methyltransferase EHMT1 (Homo sapiens) (UniProt Q9H9B1).
T5 sequence (whole entry): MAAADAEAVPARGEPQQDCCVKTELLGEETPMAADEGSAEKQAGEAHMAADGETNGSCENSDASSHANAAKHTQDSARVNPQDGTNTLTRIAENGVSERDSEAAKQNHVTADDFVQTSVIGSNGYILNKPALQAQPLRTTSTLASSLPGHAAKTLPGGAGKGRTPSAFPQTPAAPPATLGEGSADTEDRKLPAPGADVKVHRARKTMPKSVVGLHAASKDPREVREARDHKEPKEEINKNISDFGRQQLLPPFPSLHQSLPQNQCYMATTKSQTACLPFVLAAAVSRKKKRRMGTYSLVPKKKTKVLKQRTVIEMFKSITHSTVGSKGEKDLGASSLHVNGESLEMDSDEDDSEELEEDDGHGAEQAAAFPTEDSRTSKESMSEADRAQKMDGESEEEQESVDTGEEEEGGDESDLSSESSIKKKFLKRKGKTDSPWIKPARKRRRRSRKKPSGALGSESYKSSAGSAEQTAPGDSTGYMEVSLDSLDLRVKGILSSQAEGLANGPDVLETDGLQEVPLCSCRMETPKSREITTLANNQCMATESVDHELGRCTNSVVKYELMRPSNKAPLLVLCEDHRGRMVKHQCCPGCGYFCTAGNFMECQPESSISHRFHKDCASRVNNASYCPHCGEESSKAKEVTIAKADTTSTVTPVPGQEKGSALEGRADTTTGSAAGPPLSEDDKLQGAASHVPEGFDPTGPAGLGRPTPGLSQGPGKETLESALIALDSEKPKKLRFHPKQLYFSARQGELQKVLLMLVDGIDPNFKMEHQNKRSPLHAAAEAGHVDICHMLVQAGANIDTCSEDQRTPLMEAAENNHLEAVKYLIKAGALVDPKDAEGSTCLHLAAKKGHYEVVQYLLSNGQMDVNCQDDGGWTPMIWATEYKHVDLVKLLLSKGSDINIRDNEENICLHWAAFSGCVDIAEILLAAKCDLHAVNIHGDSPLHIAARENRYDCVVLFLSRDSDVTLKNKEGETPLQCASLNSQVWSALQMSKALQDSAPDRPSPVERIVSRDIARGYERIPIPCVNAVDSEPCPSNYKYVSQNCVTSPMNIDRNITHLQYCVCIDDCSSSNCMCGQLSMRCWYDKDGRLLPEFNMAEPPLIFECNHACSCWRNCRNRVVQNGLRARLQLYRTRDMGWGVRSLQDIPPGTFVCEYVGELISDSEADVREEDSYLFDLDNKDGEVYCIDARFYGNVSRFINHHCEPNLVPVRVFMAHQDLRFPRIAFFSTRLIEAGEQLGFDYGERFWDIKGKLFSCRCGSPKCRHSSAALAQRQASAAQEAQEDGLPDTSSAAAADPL
As to the kind of experiment: Inhibition of EHMT1 (unknown origin) using [3H]SAM assessed as inhibition of biotinylated-H3 (1 to 25 amino acid residues) methylation at 0.1 to 100 uM after 1 hr by scintillation proximity assay. The procedure, abridged:
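Triplicates, 1 h at room temperature. Compound range 100 nM–100 µM. Guanidine stop, then Flashplate counting against no-compound and no-enzyme controls. Ki derived as IC50/2.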

The next assay is filed under the species Homo sapiens. The assay is described as follows: Inhibition of PRC2 complex (unknown origin) using [3H]SAM assessed as inhibition of biotinylated-H3 (21 to 44 amino acid residues) methylation at 0.1 to 100 uM after 1 hr by scintillation proximity assay.
Assay [8] concerns the target DNA (cytosine-5)-methyltransferase 1 (Homo sapiens, UniProt P26358). The assay is described as follows: Inhibition of DNMT1 (unknown origin) using [3H]-SAM assessed as inhibition of dsDNA methylation after 1 hr by scintillation proximity assay. In outline: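 Incubated 1 h at 37 °C, quenched with guanidine HCl, then counted on a Flashplate. IC50 was taken at the SAM Km and converted to Ki as IC50/2.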

The target in assay [9] is Histone-lysine N-methyltransferase SUV39H2 (Homo sapiens) (UniProt Q9H5I1). The assay is described as follows: Inhibition of SUV39H2 (unknown origin) using [3H]SAM assessed as inhibition of biotinylated-H3 (1 to 25 amino acid residues) methylation at 0.1 to 100 uM after 1 hr by scintillation proximity assay. The procedure, abridged:
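Triplicate 1 h room-temperature reactions with compound at 100 nM–100 µM. Read on Flashplate after guanidine quench. Ki = IC50/2.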

Assay [10] concerns the target Histone-lysine N-methyltransferase 2A (Homo sapiens) (UniProt Q03164). The assay is described as follows: Inhibition of MLL1 (unknown origin) using [3H]SAM assessed as inhibition of biotinylated-H3 (1 to 25 amino acid residues) methylation at 0.1 to 100 uM after 1 hr by scintillation proximity assay.

Calls of active or inactive are those of the source. The calls are words filed in the database; no cut-off is given here.

Sequence of DNA (cytosine-5)-methyltransferase 1 (P26358 whole entry): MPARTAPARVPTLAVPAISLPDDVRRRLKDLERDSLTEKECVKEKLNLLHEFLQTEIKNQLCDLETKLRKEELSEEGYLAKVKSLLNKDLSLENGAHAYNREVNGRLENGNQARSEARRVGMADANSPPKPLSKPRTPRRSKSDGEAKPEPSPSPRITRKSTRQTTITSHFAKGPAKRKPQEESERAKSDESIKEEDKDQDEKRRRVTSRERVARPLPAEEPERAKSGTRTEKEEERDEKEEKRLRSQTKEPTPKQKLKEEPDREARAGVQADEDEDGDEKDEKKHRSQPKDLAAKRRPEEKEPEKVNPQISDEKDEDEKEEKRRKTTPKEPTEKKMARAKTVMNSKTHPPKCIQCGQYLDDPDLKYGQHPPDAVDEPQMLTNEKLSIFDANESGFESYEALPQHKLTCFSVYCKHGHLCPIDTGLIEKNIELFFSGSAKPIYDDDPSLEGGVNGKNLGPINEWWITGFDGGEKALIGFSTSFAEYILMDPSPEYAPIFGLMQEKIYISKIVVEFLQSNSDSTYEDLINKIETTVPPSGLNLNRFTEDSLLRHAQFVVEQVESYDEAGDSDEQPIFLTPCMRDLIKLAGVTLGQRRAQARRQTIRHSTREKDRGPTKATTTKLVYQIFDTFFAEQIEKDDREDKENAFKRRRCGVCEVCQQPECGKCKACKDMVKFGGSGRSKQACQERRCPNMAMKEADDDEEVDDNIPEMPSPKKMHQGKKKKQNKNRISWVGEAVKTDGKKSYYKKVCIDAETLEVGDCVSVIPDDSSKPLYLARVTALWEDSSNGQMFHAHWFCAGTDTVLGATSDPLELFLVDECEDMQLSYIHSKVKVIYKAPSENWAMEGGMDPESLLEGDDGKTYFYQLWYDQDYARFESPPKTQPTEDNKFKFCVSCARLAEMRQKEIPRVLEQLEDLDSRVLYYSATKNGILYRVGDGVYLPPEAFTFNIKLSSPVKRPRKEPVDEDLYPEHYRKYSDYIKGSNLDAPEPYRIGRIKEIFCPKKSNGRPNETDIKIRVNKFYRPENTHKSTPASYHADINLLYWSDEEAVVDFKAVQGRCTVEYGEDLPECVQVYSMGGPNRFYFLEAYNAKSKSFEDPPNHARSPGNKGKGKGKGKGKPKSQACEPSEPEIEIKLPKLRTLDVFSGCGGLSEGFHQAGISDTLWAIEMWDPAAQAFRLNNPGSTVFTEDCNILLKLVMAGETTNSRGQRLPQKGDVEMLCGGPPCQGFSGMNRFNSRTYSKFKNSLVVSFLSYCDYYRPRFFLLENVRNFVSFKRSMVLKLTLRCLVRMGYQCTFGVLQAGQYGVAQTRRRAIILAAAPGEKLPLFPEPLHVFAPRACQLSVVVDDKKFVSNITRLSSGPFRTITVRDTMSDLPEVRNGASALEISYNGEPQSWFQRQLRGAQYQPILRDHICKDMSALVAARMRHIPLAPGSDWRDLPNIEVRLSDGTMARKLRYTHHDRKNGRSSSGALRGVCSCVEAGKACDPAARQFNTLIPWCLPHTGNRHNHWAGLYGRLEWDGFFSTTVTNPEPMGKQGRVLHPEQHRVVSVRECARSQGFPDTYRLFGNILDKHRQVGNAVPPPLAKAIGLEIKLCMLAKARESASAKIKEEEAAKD
Sequence of Histone-lysine N-methyltransferase SUV39H2 (Homo sapiens) (Q9H5I1 whole entry, the tested form may be a part): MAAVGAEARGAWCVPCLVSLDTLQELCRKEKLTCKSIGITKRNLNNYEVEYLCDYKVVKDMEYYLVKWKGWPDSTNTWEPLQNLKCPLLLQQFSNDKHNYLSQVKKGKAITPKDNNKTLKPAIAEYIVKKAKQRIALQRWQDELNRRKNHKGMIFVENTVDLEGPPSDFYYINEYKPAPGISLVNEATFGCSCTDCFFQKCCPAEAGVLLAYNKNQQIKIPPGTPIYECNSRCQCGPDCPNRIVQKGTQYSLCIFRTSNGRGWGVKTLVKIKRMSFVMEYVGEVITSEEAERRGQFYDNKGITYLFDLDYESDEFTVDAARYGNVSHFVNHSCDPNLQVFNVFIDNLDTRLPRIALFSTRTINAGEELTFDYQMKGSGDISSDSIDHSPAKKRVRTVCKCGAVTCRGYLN

Consider `Nc1ncnc2c1c(Br)cn2[C@@H]1O[C@H](CSCC[C@H](N)C(=O)O)[C@@H](O)[C@H]1O`, for which the inhibition result (in assay [1]; in assay [3]; in assay [5]; in assay [7]; in the assay filed under Homo sapiens; in assay [9]) was “inactive” throughout. For the same compound, in assay [10], the inhibition entry was “inactive”. For the same compound, the half-inhibitory concentration (IC50) in assay [2] worked out at 2300 nM; in assay [4], 2300 nM; in assay [6], 1500 nM; in assay [8], 1900 nM. Also, the Ki in assay [2] was 1150 nM; in assay [4], 1150 nM; in assay [6], 750 nM; in assay [8] it was 950 nM.
